Data: ChEMBL document CHEMBL4321819, “Simple Structural Modifications Converting a Bona fide MDM2 PROTAC Degrader into a Molecular Glue Molecule: A Cautionary Tale in the Design of PROTAC Degraders” (J Med Chem, 2019)
Calls of active or inactive are those of the source. The calls are words filed in the database; no cut-off is given here.

Legend:
[1] = target: T1, E3 ubiquitin-protein ligase Mdm2 (Homo sapiens, UniProt Q00987); assay: Induction of MDM2 degradation in human RS4:11 cells assessed as downregulation of MDM2 at 1 to 30 nM after 1 hr by Western blot analysis; format: cell-based
T1 sequence (Q00987 whole entry, looked up): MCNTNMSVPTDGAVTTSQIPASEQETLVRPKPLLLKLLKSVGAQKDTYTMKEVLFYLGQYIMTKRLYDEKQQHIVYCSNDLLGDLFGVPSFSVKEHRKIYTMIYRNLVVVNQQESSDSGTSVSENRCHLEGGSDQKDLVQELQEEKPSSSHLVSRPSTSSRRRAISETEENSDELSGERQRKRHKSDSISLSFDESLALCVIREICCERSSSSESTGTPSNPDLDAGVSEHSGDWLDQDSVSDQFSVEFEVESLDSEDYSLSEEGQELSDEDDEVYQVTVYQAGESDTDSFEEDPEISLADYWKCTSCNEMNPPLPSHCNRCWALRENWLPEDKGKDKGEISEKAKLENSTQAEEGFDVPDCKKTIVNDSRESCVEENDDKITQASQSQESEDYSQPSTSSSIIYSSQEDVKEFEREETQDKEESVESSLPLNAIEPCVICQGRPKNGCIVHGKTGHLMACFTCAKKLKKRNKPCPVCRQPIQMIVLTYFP
How it was run: (§1)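 Western blots of MDM2 and p53 protein were run on RS4;11 cells (wild-type p53) in RPMI 1640 with 10% FBS. 2×10^6 cells/well were treated at the indicated concentrations for 1 h or 2 h. Lysis was in ice-cold buffer with protease inhibitor, followed by probing with specific antibodies.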

[2] = tested on: HL-60; assay: Antiproliferative activity against human HL60 cells with lack of p53 assessed as cell growth inhibition after 4 days by WST-8 assay; format: functional, cell-based
How it was run: (§2)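 Leukemia cells seeded at 10000–20000 cells/well, breast cancer lines at 5000–10000 cells/well. Serially diluted compound added, then 4 days at 37 °C, 5% CO2. Growth read with WST-8 reagent after at least 1 h, absorbance at 450 nm. RS4;11, MOLM-13 and breast lines were grown in RPMI 1640; MV-4-11 and HL-60 in IMDM; all with 10% FBS. Mean ± SE, at least three independent experiments.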

[3] = species: Homo sapiens; assay: Antiproliferative activity against human RS4:11/IRMI-2 cells harboring p53 hotspot mutation Y236H/R249G assessed as cell growth inhibition after 4 days by WST-8 assay; format: functional, cell-based; how it was run: as §2
[4] = tested on: MDA-MB-231; assay: Antiproliferative activity against human MDA-MB-231 cells harboring mutant p53 assessed as cell growth inhibition after 4 days by WST-8 assay; format: functional, cell-based; how it was run: as §2
[5] = tested on: MDA-MB-468; assay: Antiproliferative activity against human MDA-MB-468 cells harboring mutant p53 assessed as cell growth inhibition after 4 days by WST-8 assay; format: functional, cell-based; how it was run: as §2
[6] = target: T1, E3 ubiquitin-protein ligase Mdm2; assay: Induction of MDM2 degradation in human RS4:11 cells assessed as upregulation of p53 at 1 to 30 nM after 1 hr by Western blot analysis; format: cell-based; how it was run: as §1
[7] = target: T1, E3 ubiquitin-protein ligase Mdm2; assay: Induction of MDM2 degradation in human RS4:11 cells assessed as downregulation of MDM2 at 1 to 30 nM after 2 hrs by Western blot analysis; format: cell-based; how it was run: as §1
[8] = target: T1, E3 ubiquitin-protein ligase Mdm2; assay: Induction of MDM2 degradation in human RS4:11 cells assessed as upregulation of p53 at 1 to 30 nM after 2 hrs by Western blot analysis; format: cell-based; how it was run: as §1
[9] = target: T1, E3 ubiquitin-protein ligase Mdm2; assay: Induction of MDM2 degradation in human RS4:11/IRMI-2 cells harboring p53 hotspot mutation Y236H/R249G assessed as downregulation of MDM2 at 1 to 30 nM after 2 hrs by Western blot analysis; format: cell-based
How it was run: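 RS4;11/IRMI-2 cells are an MDM2 inhibitor-resistant line derived from RS4;11, with p53 mutations confirmed by sequencing. 2×10^6 cells/well were treated 2 h at the indicated concentrations. MDM2 protein was probed by Western blot after lysis in ice-cold buffer with protease inhibitor.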

[10] = target: Cellular tumor antigen p53 (Homo sapiens) (UniProt P04637); assay: Activation of p53 in human RS4:11 cells assessed as increase in CDKN1A mRNA expression at 10 nM after 1 to 2 hrs by qRT-PCR analysis; format: cell-based
Sequence of Cellular tumor antigen p53 (Homo sapiens) (P04637 whole entry, looked up): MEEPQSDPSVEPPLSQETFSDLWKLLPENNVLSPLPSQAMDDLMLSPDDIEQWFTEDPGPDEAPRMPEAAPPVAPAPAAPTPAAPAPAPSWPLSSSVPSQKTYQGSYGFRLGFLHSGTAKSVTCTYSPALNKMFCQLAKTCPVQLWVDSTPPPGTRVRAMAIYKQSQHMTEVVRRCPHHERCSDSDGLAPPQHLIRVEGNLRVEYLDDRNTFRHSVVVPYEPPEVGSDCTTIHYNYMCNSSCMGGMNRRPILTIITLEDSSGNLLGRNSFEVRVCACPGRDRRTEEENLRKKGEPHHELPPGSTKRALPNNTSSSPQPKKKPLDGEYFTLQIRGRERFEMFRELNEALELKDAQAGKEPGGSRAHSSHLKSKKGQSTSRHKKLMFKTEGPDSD
How it was run: (§3)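 RS4;11 cells (RPMI 1640, 10% FBS, 37 °C, 5% CO2) treated with 3 nM or 10 nM compound; total RNA extracted and mRNA of p53 targets MDM2, CDKN1A, PUMA and BAX quantified by qRT-PCR. Mean ± standard error from at least three independent experiments.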

[11] = target: Cellular tumor antigen p53 (Homo sapiens) (UniProt P04637); assay: Activation of p53 in human RS4:11 cells assessed as increase in MDM2 mRNA expression at 10 nM after 1 to 2 hrs by qRT-PCR analysis; format: cell-based; how it was run: as §3
[12] = target: Cellular tumor antigen p53 (Homo sapiens) (UniProt P04637); assay: Activation of p53 in human RS4:11 cells assessed as increase in PUMA mRNA expression at 10 nM after 1 to 2 hrs by qRT-PCR analysis; format: cell-based; how it was run: as §3
[13] = target: Cellular tumor antigen p53 (Homo sapiens) (UniProt P04637); assay: Activation of p53 in human RS4:11 cells assessed as increase in BAX mRNA expression at 10 nM after 1 to 2 hrs by qRT-PCR analysis; format: cell-based; how it was run: as §3
[14] = tested on: MDA-MB-231; assay: Antiproliferative activity against human MDA-MB-231 cells transfected with CRBN siRNA LQ-021086-10-0002 assessed as cell growth inhibition after 4 days by WST-8 assay; format: functional, cell-based; conditions: MDA-MB-231, 72 h, in the assay text read “after 3 days” for “after 4 days”
How it was run: (§4)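 MDA-MB-231 or MDA-MB-468 cells transfected for 2 days using Lipofectamine RNAiMAX with MDM2 siRNA, one of two CRBN siRNAs, or non-targeting control siRNA. Compound then added and growth read by WST-8 at 450 nm.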

[15] = tested on: MDA-MB-231; assay: Antiproliferative activity against human MDA-MB-231 cells transfected with CRBN siRNA LQ-021086-11-0002 assessed as cell growth inhibition after 4 days by WST-8 assay; format: functional, cell-based; conditions: MDA-MB-231, 96 h; how it was run: as §4
[16] = tested on: MDA-MB-468; assay: Antiproliferative activity against human MDA-MB-468 cells transfected with CRBN siRNA LQ-021086-10-0002 assessed as cell growth inhibition after 4 days by WST-8 assay; format: functional, cell-based; conditions: MDA-MB-468, 96 h; how it was run: as §4
[17] = tested on: MDA-MB-468; assay: Antiproliferative activity against human MDA-MB-468 cells transfected with CRBN siRNA LQ-021086-11-0002 assessed as cell growth inhibition after 4 days by WST-8 assay; format: functional, cell-based; conditions: MDA-MB-468, 96 h; how it was run: as §4
[18] = tested on: MDA-MB-231; assay: Antiproliferative activity against human MDA-MB-231 cells assessed as cell growth inhibition after 4 days in presence of control siRNA for 3 days followed by compound treatment by WST-8 assay; format: functional, cell-based
[19] = tested on: MDA-MB-468; assay: Antiproliferative activity against human MDA-MB-468 cells assessed as cell growth inhibition after 4 days in presence of control siRNA for 3 days followed by compound treatment by WST-8 assay; format: functional, cell-based
[20] = target: T2, Protein cereblon/Eukaryotic peptide chain release factor GTP-binding subunit ERF3A/DNA damage-binding protein 1/Cullin-4A (Homo sapiens) (UniProt Q96SW2+Q16531+Q13619+P15170); assay: Protac activity at GSPT1/CUL4/DDB1/CRBN in human RS4:11 cells expressing wild type p53 assessed as decrease in GSPT1 protein level measured upto 24 hrs by Western blot analysis; format: cell-based
T2 sequence (P15170 whole entry, looked up): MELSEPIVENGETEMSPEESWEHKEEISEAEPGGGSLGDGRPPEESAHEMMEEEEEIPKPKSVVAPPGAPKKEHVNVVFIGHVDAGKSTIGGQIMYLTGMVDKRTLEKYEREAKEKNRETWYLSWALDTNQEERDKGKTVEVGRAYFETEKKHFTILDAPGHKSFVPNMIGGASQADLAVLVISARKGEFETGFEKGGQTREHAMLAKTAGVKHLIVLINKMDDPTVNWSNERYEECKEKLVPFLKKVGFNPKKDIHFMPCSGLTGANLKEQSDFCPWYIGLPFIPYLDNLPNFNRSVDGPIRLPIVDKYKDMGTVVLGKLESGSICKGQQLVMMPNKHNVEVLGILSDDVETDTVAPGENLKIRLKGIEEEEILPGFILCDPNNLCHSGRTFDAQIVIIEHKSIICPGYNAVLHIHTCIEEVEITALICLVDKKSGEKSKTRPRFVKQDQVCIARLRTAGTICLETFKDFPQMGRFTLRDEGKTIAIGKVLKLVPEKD
T2 sequence (Q13619 whole entry, looked up): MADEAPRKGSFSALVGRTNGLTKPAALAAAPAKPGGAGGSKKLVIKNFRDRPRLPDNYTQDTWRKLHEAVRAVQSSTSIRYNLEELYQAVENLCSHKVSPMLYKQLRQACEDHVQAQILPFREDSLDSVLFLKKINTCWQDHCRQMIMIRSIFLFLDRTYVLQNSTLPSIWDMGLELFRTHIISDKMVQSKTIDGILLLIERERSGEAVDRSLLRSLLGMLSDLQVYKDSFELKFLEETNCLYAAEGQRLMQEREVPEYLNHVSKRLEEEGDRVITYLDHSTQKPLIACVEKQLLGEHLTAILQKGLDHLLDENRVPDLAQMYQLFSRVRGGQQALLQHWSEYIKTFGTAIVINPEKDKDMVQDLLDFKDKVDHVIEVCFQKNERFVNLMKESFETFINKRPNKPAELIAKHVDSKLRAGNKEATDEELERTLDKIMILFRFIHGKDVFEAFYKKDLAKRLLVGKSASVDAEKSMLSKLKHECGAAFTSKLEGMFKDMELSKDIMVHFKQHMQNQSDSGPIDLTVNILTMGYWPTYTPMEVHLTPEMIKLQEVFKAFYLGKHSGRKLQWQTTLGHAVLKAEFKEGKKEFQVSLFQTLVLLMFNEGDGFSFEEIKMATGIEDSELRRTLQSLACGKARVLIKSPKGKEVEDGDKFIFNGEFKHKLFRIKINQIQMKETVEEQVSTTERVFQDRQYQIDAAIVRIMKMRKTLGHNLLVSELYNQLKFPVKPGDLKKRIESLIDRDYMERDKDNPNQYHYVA
T2 sequence (Q16531 whole entry, looked up): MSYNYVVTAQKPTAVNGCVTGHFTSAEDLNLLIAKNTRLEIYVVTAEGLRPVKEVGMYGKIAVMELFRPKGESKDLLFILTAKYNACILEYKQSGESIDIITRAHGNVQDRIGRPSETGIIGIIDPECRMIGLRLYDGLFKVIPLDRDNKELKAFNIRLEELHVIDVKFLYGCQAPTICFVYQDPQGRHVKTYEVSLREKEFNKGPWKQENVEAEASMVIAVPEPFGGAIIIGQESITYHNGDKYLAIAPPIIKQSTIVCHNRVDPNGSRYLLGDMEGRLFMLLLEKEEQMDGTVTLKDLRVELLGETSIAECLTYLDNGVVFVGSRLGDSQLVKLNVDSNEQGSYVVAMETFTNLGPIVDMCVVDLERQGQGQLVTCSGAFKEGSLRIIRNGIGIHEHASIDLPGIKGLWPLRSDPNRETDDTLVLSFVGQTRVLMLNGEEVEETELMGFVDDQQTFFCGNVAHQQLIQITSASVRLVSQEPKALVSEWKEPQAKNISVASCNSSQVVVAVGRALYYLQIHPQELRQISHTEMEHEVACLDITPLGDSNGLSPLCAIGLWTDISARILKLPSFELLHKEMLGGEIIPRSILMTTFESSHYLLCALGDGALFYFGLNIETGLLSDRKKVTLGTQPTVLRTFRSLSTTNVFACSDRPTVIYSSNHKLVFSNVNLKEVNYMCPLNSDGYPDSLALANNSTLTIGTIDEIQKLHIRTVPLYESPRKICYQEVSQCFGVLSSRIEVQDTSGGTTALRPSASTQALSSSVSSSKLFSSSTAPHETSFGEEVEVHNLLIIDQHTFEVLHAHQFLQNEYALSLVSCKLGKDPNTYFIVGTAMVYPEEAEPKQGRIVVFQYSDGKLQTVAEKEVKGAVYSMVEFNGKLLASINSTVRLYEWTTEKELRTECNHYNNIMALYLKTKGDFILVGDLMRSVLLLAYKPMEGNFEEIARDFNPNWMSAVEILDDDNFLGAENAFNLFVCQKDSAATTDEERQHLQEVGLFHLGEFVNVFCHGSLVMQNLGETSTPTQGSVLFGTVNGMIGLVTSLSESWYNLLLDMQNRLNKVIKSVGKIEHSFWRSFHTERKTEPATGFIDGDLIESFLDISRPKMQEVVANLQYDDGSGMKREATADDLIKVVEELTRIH
T2 sequence (Q96SW2 whole entry, looked up): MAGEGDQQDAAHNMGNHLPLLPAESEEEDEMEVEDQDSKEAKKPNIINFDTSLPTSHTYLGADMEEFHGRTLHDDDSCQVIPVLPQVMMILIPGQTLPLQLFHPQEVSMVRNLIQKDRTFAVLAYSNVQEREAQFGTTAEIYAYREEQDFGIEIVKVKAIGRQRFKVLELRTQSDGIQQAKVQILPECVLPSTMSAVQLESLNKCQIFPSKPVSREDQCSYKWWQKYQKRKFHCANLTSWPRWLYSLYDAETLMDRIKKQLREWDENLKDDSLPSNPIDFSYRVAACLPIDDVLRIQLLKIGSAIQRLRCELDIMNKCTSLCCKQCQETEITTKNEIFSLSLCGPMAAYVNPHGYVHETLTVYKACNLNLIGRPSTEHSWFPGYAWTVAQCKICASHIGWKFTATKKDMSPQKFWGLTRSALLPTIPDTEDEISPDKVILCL
How it was run: (§5)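 RS4;11 (wild-type p53) or RS4;11/IRMI-2 (MDM2 inhibitor-resistant derivative, mutant p53) cells kept in RPMI 1640 with 10% FBS at 37 °C, 5% CO₂. 2×10^6 cells/well treated at the indicated concentrations and times, then lysed in ice-cold lysis buffer with protease inhibitor. GSPT1 detected by Western blot with a specific antibody.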

[21] = target: T2, Protein cereblon/Eukaryotic peptide chain release factor GTP-binding subunit ERF3A/DNA damage-binding protein 1/Cullin-4A (Homo sapiens); assay: Protac activity at GSPT1/CUL4/DDB1/CRBN in human RS4:11 cells expressing wild type p53 assessed as decrease in GSPT1 protein level at 10 nM by Western blot analysis; format: cell-based; how it was run: as §5
[22] = tested on: RS4-11; assay: Antiproliferative activity against human RS4:11 cells expressing wild type p53 assessed as MDM2-independent cell growth inhibition after 4 days by WST-8 assay; format: functional, cell-based; conditions: RS4-11, 96 h; how it was run: as §2
[23] = Antiproliferative activity against human RS4:11/IRMI-2 cells harboring p53 hotspot mutation Y236H/R249G assessed as MDM2-independent cell growth inhibition after 4 days by WST-8 assay; format: functional, cell-based; conditions: RS4-11, 96 h; how it was run: as §2

O=C1CCC(N2Cc3c(CCCCCNC(=O)c4ccc(NC(=O)[C@@H]5NC6(CCCCC6)[C@@]6(C(=O)Nc7cc(Cl)ccc76)[C@H]5c5cccc(Cl)c5F)cc4)cccc3C2=O)C(=O)N1 (stereo partly drawn)
Activity [1]: Active | growth inhibition (GI) [2]: inactive | growth inhibition (GI) [3]: inactive | growth inhibition (GI) [4]: inactive | growth inhibition (GI) [5]: inactive | Activity [6]: Active | Activity [7]: Active | Activity [8]: Active | Activity [9]: Active | Activity [10]: Active | Activity [11]: Active | Activity [12]: Active | Activity [13]: Active | IC50 [14]: > 3 µM | IC50 [15]: > 3 µM | IC50 [16]: > 3 µM | IC50 [17]: > 3 µM | IC50 [18]: > 3 µM | IC50 [19]: > 3 µM | Activity [20]: inactive | Activity [21]: inactive | IC50 [22]: 0.0079 µM | IC50 [23]: > 10 µM
